These results are taken from article PMC9398096 (Molecular Cancer Therapeutics, 2021).

The subject of data set [1] is LINE-1 methylation in MDS-L cells. In words: LINE-1 methylation by bisulfite pyrosequencing in MDS-L cells. The data set is classed as cell-based, human. Particulars: 100 nmol/L; for LINE-1 methylation level: untreated 88.9%.
The test system of data set [2] is LINE-1 methylation in SKM1 cells. Briefly: LINE-1 methylation by bisulfite pyrosequencing in SKM1 cells. The data set is classed as cell-based, human. Particulars: 100 nmol/L, untreated 82.7%.
A further data set relates to HL60 cells. In words: HL60 xenograft mouse model. The data set is classed as in vivo, BALB/c Rag-2/JAK3 double-deficient (BRJ) mice. Particulars: for LINE-1 methylation in bone marrow cells / hemoglobin levels: DAC 1.0 mg/kg or OR21 2.7 mg/kg twice weekly; for LINE-1 methylation in bone marrow cells: vehicle 83.7%; for hemoglobin levels: at the time of sacrifice, vehicle 17.5 g/dL; for human CD45-positive cells in PB: day 37, vehicle 2.96%; for CD11b-positive cells in PB: late treatment from day +28, days +35 to +40, vehicle 43.3%. (In xenograft studies the graft and the host belong to different species.)

A short description of data set [3]: Long-term administration safety in BALB/c mice. The data set is classed as in vivo. Particulars: for anemia (hematopoietic toxicity) / survival on long-term administration: high dose: DAC 2.5 mg/kg or OR21 7.5 mg/kg. In a few lines: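 Non-immunodeficient BALB/c mice received long-term dosing of the test compound at 7.5 (high) or 3.7 (low) mg/kg, or a reference hypomethylating agent at 2.5 or 1.25 mg/kg. Anemia and survival were monitored while dosing continued, through at least day 57.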

The next data set concerns HL60R cells. In words: HL60R xenograft model. The format is in vivo, mice.
Data set [4] can be described thus: Stability of the base moiety in an aqueous environment. Conditions: pH 6.
For data set [5] the following is noted: mice, Supplementary Table S4, cited from earlier work.
Data set [6] is described as follows: Pharmacokinetics in cynomolgus monkeys. The data set is classed as in vivo, cynomolgus monkey.
The subject of data set [7] is LINE-1 methylation in Kasumi-1 cells. In words: LINE-1 methylation by pyrosequencing in Kasumi-1 cells. The data set is classed as cell-based, human. Particulars: 500 nmol/L, untreated 90.7%.
For a further data set, the system named is DNMT1. In words: Western blot of DNMT1 in MDS and AML cell lines. The format is cell-based, human. Conditions: 100 or 500 nmol/L; MDS-L, SKM1, HL60, THP-1.
The test system of data set [8] is MDS and AML cells. In words: Apoptosis of MDS and AML cells. The data set is classed as cell-based, human.
The subject of data set [9] is AZA-resistant HL60 (HL60R) cells. Briefly: AZA-resistant HL60. Particulars: in vitro; similar extent as DAC, more effectively than AZA. The format is cell-based, human.
Another data set relates to SKM1 cells. Briefly: SKM1 xenograft mouse model. Conditions: twice weekly from day 7 posttransplantation. The format is in vivo, BALB/c Rag-2/JAK3 double-deficient (BRJ) mice.
Another data set relates to MDS-L cells. Briefly: Flow cytometry of differentiation markers CD11b and HLA-DR. The data set is classed as cell-based, human. For orientation: A flow cytometer gives signals particle by particle.
Data set [10] has as its system MDS and AML cells. Briefly: Cell proliferation. Conditions: dose-dependent. The data set is classed as cell-based, human. In a few lines: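 Growth of MDS and AML cell lines was measured by CCK-8 assay after 72 hours of treatment across a dose range. IC50 was derived by nonlinear regression of the dose–response curves.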
Data set [11] has as its system LINE-1 methylation in THP-1 cells. In words: LINE-1 methylation by pyrosequencing in THP-1 cells. The format is cell-based, human. Conditions: 500 nmol/L, untreated 69.0%.
Data set [12] concerns LINE-1 methylation in KG1a cells. Briefly: LINE-1 methylation by pyrosequencing in KG1a cells. The data set is classed as cell-based, human. Conditions: 500 nmol/L, untreated 89.1%.
The test system of data set [13] is LINE-1 methylation in HL60 cells. Briefly: LINE-1 methylation by pyrosequencing in HL60 cells. Particulars: 500 nmol/L, untreated 83.7. The data set is classed as cell-based, human.
Setting [14] is: DAC 1.0 mg/kg or OR21 2.7 mg/kg twice weekly from day 5, vehicle 44 days.
Where [15] appears, read: DAC 1.0 mg/kg or OR21 2.7 mg/kg twice weekly from day 5.
[16] abbreviates: higher dose: DAC 2.0 mg/kg or OR21 5.4 mg/kg, vehicle 48 days.

The structures appear in SMILES notation. Several values for one entry are separate records, joined by “and”; a condition that tells them apart may be missing. Equal values may be shown once. Read-outs that look alike come from different tables or passages of the source.

In the case of `Nc1ncn([C@@H]2O[C@H](CO)[C@@H](O)[C@H]2O)c(=O)n1` [AZA, azacitidine], in [1], the “LINE-1 methylation levels, effect of treatment” value is “did not decrease” and the LINE-1 methylation level is listed as 88.8%. This compound showed an LINE-1 methylation level in data set [2] of 72.1%.
In the data set on HL60 cells (setting [14]), `Nc1ncn([C@H]2C[C@H](O)[C@@H](CO)O2)c(=O)n1` [DAC, decitabine, reference compound] had a median overall survival of 46.5 days. In the data set on HL60 cells, the “LINE-1 methylation in bone marrow cells” value is listed as 56.3%; the hemoglobin levels was 15.6 g/dL and 15.6 (±1.22) g/dL; the “CD11b-positive cells in PB” value is 75.7%. Further, the “human CD45-positive cells in PB” value in the data set with HL60 cells (setting [15]) stood at 1.67%. The compound also came in with a median overall survival with HL60 cells (setting [16]) of 32 days. Moreover, in data set [3], the “anemia (hematopoietic toxicity)” value is reported as “severe anemia” and the “survival on long-term administration” value is recorded as “died within 80 days”. In data set [3] (low dose: DAC 1.25 mg/kg or OR21 3.7 mg/kg), the anemia entry is on record as “more likely than OR21-treated mice to develop anemia”. The toxicity result with HL60R cells was “severe toxicity”. Also, the LINE-1 methylation level in [1] was determined as 75.2%. Besides, the half-life – broadly, the time needed for the level to fall by half in the phase considered – in data set [4] is about 20 h. Besides, the “peak plasma concentration of DAC” value in data set [5] (administration of 0.88 μmol/L/kg DAC (calculated as an AUC equivalent to that of released DAC)) was 0.64 µmol/L. For the same compound, the LINE-1 methylation level in [2] was 58.4% and 66.9%. Also, the AUC in [6] (10.9 μmol/kg (1.67 mg/kg) intravenous) was 0.49 (±0.17) μmol/L/hour. The “enteric bioavailability” value in data set [6] (higher dose) was “did not result in enteric bioavailability”.
In the case of `CC[Si](CC)(CC)OC[C@H]1O[C@@H](n2cnc(N)nc2=O)C[C@@H]1O` [OR21, 5′-O-triethylsilyl-2′-deoxy-5-azacytidine], the LINE-1 methylation level is listed as 78.6% in data set [7]; 74.2% in data set [1]; 66.9% in data set [2]; 64.6% in [11]; 82.4% in [12]; 76.0% in [13]. Further, the median overall survival in the data set on HL60 cells (setting [14]) is given as 49 days; in the data set with HL60 cells (setting [16]) it was 57 days; in the data set on SKM1 cells (vehicle 29 days), over 53 days. The “LINE-1 methylation in bone marrow cells” value in the data set with HL60 cells is listed as 63.0%. The hemoglobin levels with HL60 cells is 17.1 g/dL and 17.1(±0.31) g/dL. Moreover, the “human CD45-positive cells in PB” value with HL60 cells (setting [15]) was found to be 0.75%. The “CD11b-positive cells in PB” value in the data set on HL60 cells worked out at 65.5%. Also, the “anemia (hematopoietic toxicity)” value in data set [3] is given as “developed anemia by day 29, but recovered by day 57”. The “survival on long-term administration” value in [3] was “all were still alive after 80 days”. In addition, the survival entry in the data set with HL60R cells (P = 0.0188) is given as “significantly prolonged survival”. Also, in the data set with DNMT1, the “DNMT1 levels versus untreated cells” value is reported as “markedly lower”. Further, the apoptosis entry in the data set on MDS and AML cells [8] (MDS and AML cells, dose-dependent) is recorded as “induced apoptosis”. Also, in the data set with MDS and AML cells [8] (primary MDS and AML cells), the “apoptosis of primary cells” value was “induced apoptosis of primary MDS and AML cells”. Further, the “LINE-1 methylation levels, effect of treatment” value in data set [1] is reported as “significantly decreased”. In addition, the “growth of HL60R cells” value in data set [9] is given as “inhibited growth”. The compound further had a half-life in [4] of 20 h. For the same compound, the “AUC of released DAC” value in data set [5] (intraperitoneal 1.59 μmol/L/kg OR21) was 0.38 µmol/L/h. Besides, the “peak plasma concentration of DAC” value in data set [5] (intraperitoneal administration of 1.59 μmol/L/kg OR21) was 0.43 µmol/L. Also, the “human CD45-positive cells in peripheral blood” value in the data set on SKM1 cells (day 28, vehicle 6.40%) is recorded as 0.31%. Further, the “expression of CD11b” value in the data set with MDS-L cells is on record as “upregulated”. In the data set on MDS-L cells, the “expression of HLA-DR” value is listed as “downregulated”. Besides, the cell growth entry in the data set with MDS and AML cells [10] is recorded as “inhibited growth”. In addition, the AUC was 0.25 (±0.14) μmol/L/hour in [6] (10.9 μmol/kg (3.75 mg/kg) duodenal administration) and 0.45 ± 0.23 µmol/L/h in data set [6] (9.0 mg/kg (26.3 μmol/kg) duodenal administration).
